Data on 17 compounds can be found in ChEMBL document CHEMBL4219251, “Synthesis and biological evaluation of 2,4-disubstituted phthalazinones as Aurora kinase inhibitors” (Bioorg Med Chem, 2018).

For one test, the system named is HeLa. In words: Antiproliferative activity against human HeLa cells after 72 hrs by MTT assay. The test is classed as functional, cell-based. The gist of the method: (§1)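 Cells kept in RPMI-1640 with 10% FBS at 37 °C, 5% CO2. Seeded at 5×10^3 cells/well and grown 24 h, then exposed 72 h at 37 °C to five concentrations (0.01, 0.1, 1, 10, 100 μM) in medium. MTT added for 4 h, formazan dissolved in DMSO, absorbance read at 490 nm. IC50 taken from a log plot of percent of control vs concentration; means ± SD of triplicate experiments.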

In a further test the test system is A549. Description: Antiproliferative activity against human A549 cells after 72 hrs by MTT assay. The test is classed as functional, cell-based. The gist of the method: as §1
On the technique in general: Tetrazolium assays rely on reduction of a dye to a coloured formazan, in cell work by metabolically active cells.

The next test deals with HepG2. In words: Antiproliferative activity against human HepG2 cells after 72 hrs by MTT assay. In kind it is functional, cell-based. In a few lines:
as §1

Another test concerns HCT-116. In words: Antiproliferative activity against human HCT116 cells after 72 hrs by MTT assay. In kind it is functional, cell-based. The gist of the method:
as §1

Another test concerns LoVo. Description: Antiproliferative activity against human LoVo cells after 72 hrs by MTT assay. The test is classed as functional, cell-based. In a few lines: as §1
A further test concerns the target T1, Aurora kinase A (Homo sapiens, UniProt O14965).
T1 sequence (O14965 whole entry): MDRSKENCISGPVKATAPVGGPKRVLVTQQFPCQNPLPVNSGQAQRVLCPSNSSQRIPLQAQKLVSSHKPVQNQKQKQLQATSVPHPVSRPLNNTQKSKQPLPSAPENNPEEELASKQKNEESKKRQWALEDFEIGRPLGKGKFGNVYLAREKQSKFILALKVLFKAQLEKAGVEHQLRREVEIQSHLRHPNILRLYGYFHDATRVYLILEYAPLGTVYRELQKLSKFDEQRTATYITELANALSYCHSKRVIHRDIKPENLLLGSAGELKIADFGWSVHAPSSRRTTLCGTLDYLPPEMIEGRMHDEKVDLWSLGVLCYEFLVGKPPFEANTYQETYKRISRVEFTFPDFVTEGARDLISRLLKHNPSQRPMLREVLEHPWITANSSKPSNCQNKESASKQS
In words: Inhibition of Aurora A (unknown origin) using kemptide as substrate after 30 mins by kinase-Glo luminescence method. The gist of the method: (§2)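 Luminescent kinase assay. Reaction buffer: 40 mM Tris pH 7.4, 10 mM MgCl2, 1 mM DTT, 0.1 mg/ml BSA, 10 μM ATP, 0.2 μg/ml kinase, 100 μM Kemptide. Compounds tested at 0.1, 1, 10, 100 and 1000 nM (diluted in PBS). Reactions ran 30 min at 37 °C, signal read by Kinase-Glo luminescence, IC50 fitted from the curves.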
Background: Kinase-Glo measures the ATP left after a reaction by luminescence.

In the next test the target is Aurora kinase B (Homo sapiens, UniProt Q96GD4). Description: Inhibition of Aurora B (unknown origin) using kemptide as substrate after 30 mins by kinase-Glo luminescence method. The gist of the method:
as §2

Sequence of Aurora kinase B (Q96GD4 whole entry): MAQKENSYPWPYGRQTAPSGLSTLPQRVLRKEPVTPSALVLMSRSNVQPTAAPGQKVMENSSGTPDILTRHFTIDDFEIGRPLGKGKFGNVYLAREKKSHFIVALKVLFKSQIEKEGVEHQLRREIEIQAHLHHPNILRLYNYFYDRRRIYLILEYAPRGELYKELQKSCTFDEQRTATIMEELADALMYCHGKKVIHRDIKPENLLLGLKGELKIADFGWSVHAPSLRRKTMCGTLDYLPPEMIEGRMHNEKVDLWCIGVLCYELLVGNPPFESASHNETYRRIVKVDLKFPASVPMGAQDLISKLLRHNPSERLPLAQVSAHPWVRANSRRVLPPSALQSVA

One may read the IC50 as the point on the concentration scale where inhibition reaches its midpoint. Read a high IC50 as weaker potency in that assay. Consider `O=C(Nc1ccccc1Cl)c1ccc(Nc2nn(Cc3ccc(C(=O)NC4CCCCC4)cc3)c(=O)c3ccccc23)cc1`, for which the IC50 with HeLa (Homo sapiens, HeLa, 72 h) was 87.3 µM; in the test on A549 (Homo sapiens, A549, 72 h), above 100 µM; in the test with HepG2 (Homo sapiens, HepG2, 72 h) it was 82.4 µM; in the test with HCT-116 (Homo sapiens, HCT-116, 72 h) it was above 100 µM; with LoVo (Homo sapiens, LoVo, 72 h), 79.5 µM.
With `Cc1noc(C)c1-c1nn(Cc2ccc(C(=O)N3CCOCC3)cc2)c(=O)c2ccccc12`, the IC50 in the test with HeLa (Homo sapiens, HeLa, 72 h) was above 100 µM; in the test with A549 (Homo sapiens, A549, 72 h), above 100 µM; in the test with HepG2 (Homo sapiens, HepG2, 72 h), above 100 µM; in the test on HCT-116 (Homo sapiens, HCT-116, 72 h), above 100 µM; with LoVo (Homo sapiens, LoVo, 72 h), 84.4 µM.
Regarding `Cn1cc(Nc2nn(Cc3ccc(C(=O)NC4CCCCC4)cc3)c(=O)c3ccccc23)cn1`, the IC50 on Aurora kinase A came to 0.145 µM; with HeLa (Homo sapiens, HeLa, 72 h), 3.2 µM; in the test with A549 (Homo sapiens, A549, 72 h), 6.8 µM; in the test on HepG2 (Homo sapiens, HepG2, 72 h), 8.3 µM; with HCT-116 (Homo sapiens, HCT-116, 72 h) it was 5.4 µM; with LoVo (Homo sapiens, LoVo, 72 h) it was 5.3 µM. In addition, half-maximal inhibition on Aurora kinase B (IC50) was put at 0.132 µM.
As for `O=C(NC1CCCCC1)c1ccc(Cn2nc(Nc3ccc(C(=O)N4CCOCC4)cc3)c3ccccc3c2=O)cc1`, the IC50 in the test with HeLa (Homo sapiens, HeLa, 72 h) stood at 23.2 µM; with A549 (Homo sapiens, A549, 72 h), 64.3 µM; in the test on HepG2 (Homo sapiens, HepG2, 72 h), 40.4 µM; in the test with HCT-116 (Homo sapiens, HCT-116, 72 h), 48.2 µM; with LoVo (Homo sapiens, LoVo, 72 h) it was 54.5 µM.
The like results for `Cn1cc(-c2nn(Cc3ccc(C(=O)NC4CC4)cc3)c(=O)c3ccccc23)cn1` were, in that order, 40 µM, 51.2 µM, above 100 µM, 20.1 µM and 48.2 µM.
The like results for `Cc1noc(C)c1-c1nn(Cc2ccc(C(=O)NC3CCCC3)cc2)c(=O)c2ccccc12` were, in that order, above 100 µM, above 100 µM, above 100 µM, above 100 µM and above 100 µM.
In the case of `Cc1noc(C)c1-c1nn(Cc2ccc(C(=O)NC3CCN(C)CC3)cc2)c(=O)c2ccccc12`, the 50% inhibitory concentration (IC50) in the test with HeLa (Homo sapiens, HeLa, 72 h) is above 100 µM; in the test with A549 (Homo sapiens, A549, 72 h), above 100 µM; in the test with HepG2 (Homo sapiens, HepG2, 72 h), above 100 µM; in the test on HCT-116 (Homo sapiens, HCT-116, 72 h), 84.9 µM; in the test on LoVo (Homo sapiens, LoVo, 72 h), above 100 µM.
On to `Cc1noc(C)c1-c1nn(Cc2ccc(C(=O)NC3CCCCC3)cc2)c(=O)c2ccccc12`, for which the IC50 is above 100 µM in the test with HeLa (Homo sapiens, HeLa, 72 h); above 100 µM in the test with A549 (Homo sapiens, A549, 72 h); above 100 µM with HepG2 (Homo sapiens, HepG2, 72 h); above 100 µM in the test with HCT-116 (Homo sapiens, HCT-116, 72 h); 82.2 µM in the test on LoVo (Homo sapiens, LoVo, 72 h).
Consider `CN1CCC(NC(=O)c2ccc(Cn3nc(-c4cnn(C)c4)c4ccccc4c3=O)cc2)CC1`, for which the half-maximal inhibitory concentration (IC50) against Aurora kinase A is 0.183 µM; with HeLa (Homo sapiens, HeLa, 72 h), 28.5 µM; in the test with A549 (Homo sapiens, A549, 72 h), 54.3 µM; in the test on HepG2 (Homo sapiens, HepG2, 72 h), 47.3 µM; in the test with HCT-116 (Homo sapiens, HCT-116, 72 h) it was 69.5 µM; with LoVo (Homo sapiens, LoVo, 72 h) it was 83.3 µM. The IC50 on Aurora kinase B was 0.105 µM.
As for `Cc1noc(C)c1-c1nn(Cc2ccc(C(=O)NC3CC3)cc2)c(=O)c2ccccc12`, the IC50 in the test on HeLa (Homo sapiens, HeLa, 72 h) is above 100 µM; in the test on A549 (Homo sapiens, A549, 72 h) it was above 100 µM; in the test with HepG2 (Homo sapiens, HepG2, 72 h), above 100 µM; in the test on HCT-116 (Homo sapiens, HCT-116, 72 h) it was above 100 µM; in the test with LoVo (Homo sapiens, LoVo, 72 h) it was above 100 µM.
With `Cn1cc(-c2nn(Cc3ccc(C(=O)N4CCOCC4)cc3)c(=O)c3ccccc23)cn1`, the IC50 in the test on HeLa (Homo sapiens, HeLa, 72 h) was above 100 µM; in the test with A549 (Homo sapiens, A549, 72 h) it was 73.3 µM; in the test with HepG2 (Homo sapiens, HepG2, 72 h), above 100 µM; in the test with HCT-116 (Homo sapiens, HCT-116, 72 h), above 100 µM; in the test with LoVo (Homo sapiens, LoVo, 72 h), 52.3 µM.
For `Cn1cc(-c2nn(Cc3ccc(C(=O)NC4CC(C)(C)N([O])C(C)(C)C4)cc3)c(=O)c3ccccc23)cn1`, the IC50 is 0.168 µM against Aurora kinase A; 27.7 µM in the test on HeLa (Homo sapiens, HeLa, 72 h); 37.3 µM in the test on A549 (Homo sapiens, A549, 72 h); 27.4 µM with HepG2 (Homo sapiens, HepG2, 72 h); 50.5 µM with HCT-116 (Homo sapiens, HCT-116, 72 h); 50.1 µM with LoVo (Homo sapiens, LoVo, 72 h). On Aurora kinase B, this compound had an IC50 of 0.134 µM.
As for `Cc1cc(Nc2nn(Cc3ccccc3)c(=O)c3ccccc23)n[nH]1`, the IC50 in the test with HeLa (Homo sapiens, HeLa, 72 h) is 6.3 µM; in the test with A549 (Homo sapiens, A549, 72 h), 42.6 µM; with HepG2 (Homo sapiens, HepG2, 72 h), 11.3 µM; with HCT-116 (Homo sapiens, HCT-116, 72 h) it was 22.7 µM; with LoVo (Homo sapiens, LoVo, 72 h), 22.2 µM.
The like results for `Cn1cc(-c2nn(Cc3ccc(C(=O)N4CCCCC4)cc3)c(=O)c3ccccc23)cn1` were, in that order, 65.5 µM, 67.4 µM, 73.1 µM, 73.9 µM and 77.1 µM.
Turning to `Cn1cc(-c2nn(Cc3ccc(C(=O)NC4CCCC4)cc3)c(=O)c3ccccc23)cn1`, the IC50 at Aurora kinase A was found to be 0.583 µM; in the test with HeLa (Homo sapiens, HeLa, 72 h) it was 16.7 µM; with A549 (Homo sapiens, A549, 72 h) it was 32.3 µM; with HepG2 (Homo sapiens, HepG2, 72 h) it was 84.3 µM; in the test on HCT-116 (Homo sapiens, HCT-116, 72 h) it was 14.3 µM; in the test on LoVo (Homo sapiens, LoVo, 72 h) it was 23.7 µM. Half-maximal inhibition against Aurora kinase B (IC50) was put at 0.265 µM.
With `Cc1noc(C)c1-c1nn(Cc2ccc(C(=O)NC3CC(C)(C)N([O])C(C)(C)C3)cc2)c(=O)c2ccccc12`, the concentration for half-maximal inhibition (IC50) in the test on HeLa (hela) worked out at 83.5 µM; in the test on A549 (a549), 84.3 µM; in the test with HepG2 (hepg2) it was 85.1 µM; with HCT-116 (hct-116), 36.8 µM; in the test on LoVo (lovo), 41.2 µM.
Take `Cc1noc(C)c1-c1nn(Cc2ccc(C(=O)N3CCCCC3)cc2)c(=O)c2ccccc12`: the IC50 with HeLa (Homo sapiens, HeLa, 72 h) was above 100 µM; in the test on A549 (Homo sapiens, A549, 72 h), 86.2 µM; in the test with HepG2 (Homo sapiens, HepG2, 72 h) it was 97.3 µM; in the test on HCT-116 (Homo sapiens, HCT-116, 72 h) it was above 100 µM; in the test on LoVo (Homo sapiens, LoVo, 72 h), above 100 µM.
